Measurements as given in ChEMBL document CHEMBL4145607, “Tamarixetin Exhibits Anti-inflammatory Activity and Prevents Bacterial Sepsis by Increasing IL-10 Production” (J Nat Prod, 2018).
Activity calls are given as the source filed them. The calls are words filed in the database; no cut-off is given here.

Columns and labels:
BMDC [1] = assay: Inhibition of LPS-induced immune response in C57BL/6 mouse BMDC assessed as increase in IL10 secretion up to 25 uM pretreated for 30 mins followed by LPS-challenge measured after 6 hrs by ELISA; assay type: functional, cell-based
How it was run: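 Mouse BMDCs (female C57BL/6 bone marrow, GM-CSF-derived, ≥90% CD11c+ on day 7) pretreated 30 min with graded compound concentrations, then stimulated with LPS 50 ng/mL for 6 h. Supernatant TNF-α, IL-6, IL-10 and IL-12p70 quantified by sandwich ELISA. Mean ± SEM vs LPS-only cells; experiments repeated at least three times.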

BMDC [2] = assay: Inhibition of LPS-induced immune response in C57BL/6 mouse BMDC assessed as reduction in IL-6 secretion at 25 uM treated 6 hrs post LPS-challenge measured after 60 to 120 mins by ELISA; assay type: functional, cell-based
How it was run: (§1)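 Bone marrow DCs from 6-week-old female C57BL/6 mice, RBC-lysed, cultured in RPMI-1640/10% FBS with 10 ng/mL rmGM-CSF, 37 °C, 5% CO2. Cells given LPS 50 ng/mL for 6 h, then 25 μM compound added for 30, 60, 90 or 120 min. Supernatant TNF-α, IL-6, IL-10, IL-12p70 measured by sandwich ELISA. Mean ± SEM, compared with LPS-only DCs.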

BMDC [3] = assay: Inhibition of LPS-induced immune response in C57BL/6 mouse BMDC assessed as increase in IL10 secretion at 25 uM treated 6 hrs post LPS-challenge measured after 60 to 120 mins by ELISA; assay type: functional, cell-based; how it was run: as §1
[4] = biological target: T1, Toll-like receptor 4 (Mus musculus) (UniProt Q9QUK6); assay: Inhibition of LPS-induced TLR4 activation in C57BL/6 mouse BMDC assessed as reduction in p38 phosphorylation at 25 uM pretreated for 30 mins followed by LPS-challenge measured after 15 to 90 mins by Western blot analysis; assay type: cell-based
T1 sequence (whole entry): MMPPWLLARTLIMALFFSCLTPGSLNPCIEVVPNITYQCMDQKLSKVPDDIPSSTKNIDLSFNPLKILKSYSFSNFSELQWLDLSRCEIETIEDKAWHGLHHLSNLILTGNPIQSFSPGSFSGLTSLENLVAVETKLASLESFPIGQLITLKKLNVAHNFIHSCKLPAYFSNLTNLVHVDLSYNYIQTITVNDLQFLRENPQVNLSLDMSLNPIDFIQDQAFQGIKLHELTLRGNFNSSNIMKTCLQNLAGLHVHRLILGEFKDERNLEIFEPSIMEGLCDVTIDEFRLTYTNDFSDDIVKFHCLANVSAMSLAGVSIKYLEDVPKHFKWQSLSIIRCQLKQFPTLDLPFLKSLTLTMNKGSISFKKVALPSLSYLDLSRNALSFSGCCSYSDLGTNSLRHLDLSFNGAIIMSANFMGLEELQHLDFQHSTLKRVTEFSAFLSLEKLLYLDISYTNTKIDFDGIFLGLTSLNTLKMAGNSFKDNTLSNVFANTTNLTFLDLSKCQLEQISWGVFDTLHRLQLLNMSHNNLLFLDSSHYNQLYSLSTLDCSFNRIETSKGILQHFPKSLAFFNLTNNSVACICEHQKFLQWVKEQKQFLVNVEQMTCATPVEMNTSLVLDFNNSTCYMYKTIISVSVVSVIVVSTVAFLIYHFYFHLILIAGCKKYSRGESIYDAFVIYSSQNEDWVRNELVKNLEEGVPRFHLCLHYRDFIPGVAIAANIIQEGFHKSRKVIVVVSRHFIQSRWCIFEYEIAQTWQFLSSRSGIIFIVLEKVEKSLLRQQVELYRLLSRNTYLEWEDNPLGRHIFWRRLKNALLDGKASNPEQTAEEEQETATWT
How it was run: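 BMDCs were pretreated 30 min with 25 μM compound, then stimulated with LPS 50 ng·mL−1 for the indicated times. Lysates (25 μg protein) were run on 10% SDS-PAGE and immunoblotted for phospho/total ERK, JNK, p38 and Akt, plus COX-2, IκBα and α-tubulin, with ECL detection. Representative of three experiments.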

BMDC [5] = assay: Increase in microRNA146a expression in LPS-induced C57BL/6 mouse BMDC at 25 uM pretreated for 30 mins followed by LPS-challenge measured after 6 hrs by qRT-PCR analysis; assay type: functional, cell-based
How it was run: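 Total RNA was extracted from BMDCs with TRIzol and reverse transcribed. miR-146a, miR-155 and miR-187 were quantified by real-time qPCR with gene-specific primers.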

BMDC [6] = assay: Inhibition of Escherichia coli DH5alpha infection-induced immune response in C57BL/6 mouse BMDC assessed as reduction in IL-6 secretion at 25 uM pretreated for 60 to 120 mins followed by Escherichia coli DH5alpha infection for 6 hrs by ELISA; assay type: functional, cell-based
How it was run: (§2)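 C57BL/6 BMDCs received 25 μM compound and E. coli DH5α, 3 × 10^6 CFU·mL−1. Schedules were: compound 30 min before a 6 h infection; co-addition for 6 h; or compound for 30, 60, 90 or 120 min plus 6 h infection. Supernatant TNF-α, IL-6, IL-10 and IL-12p70 were measured by ELISA. At least three experiments in triplicate.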

BMDC [7] = assay: Inhibition of Escherichia coli DH5alpha infection-induced immune response in C57BL/6 mouse BMDC assessed as reduction in TNFalpha secretion at 25 uM pretreated for 60 to 120 mins followed by Escherichia coli DH5alpha infection for 6 hrs by ELISA; assay type: functional, cell-based; how it was run: as §2
Mus musculus [8] = assay: (§3) Antiseptic activity in Balb/c mouse model of Escherichia coli K1 infection-induced sepsis assessed as reduction in serum IL6 level at 1 mg/kg, ip pretreated for 1 hr followed by Escherichia coli K1 infection measured after 2 hrs by ELISA; assay type: functional, organism-based
How it was run: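 BALB/c mice received 1 mg·kg−1 i.p. 1 h before i.p. E. coli K1 RS218, 1 × 10^6 CFU per mouse. Serum was collected at 2 h, and TNF-α, IL-6 and IL-10 were quantified by sandwich ELISA. Means ± SEM.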

Mus musculus [9] = assay: as §3, with “infiltration of immune cells in lungs” for “serum IL6 level”, “12” for “2”, “hematoxylin and eosin staining based microscopic analysis” for “ELISA”; assay type: functional, organism-based
How it was run: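 BALB/c mice were given 1 mg·kg−1 i.p. 1 h before i.p. E. coli K1 (1 × 10^6 CFU per mouse). At 12 h, lungs were perfused and formalin-fixed. Sections were H&E-stained and examined by microscope. Representative of three independent experiments.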

Mus musculus [10] = assay: Antiseptic activity in Balb/c mouse model of Escherichia coli K1 infection-induced sepsis assessed as reduction in serum ALT level at 1 mg/kg, ip pretreated for 1 hr followed by Escherichia coli K1 infection measured after 2 hrs by ELISA; assay type: functional, organism-based
Mus musculus [11] = assay: Antiinflammatory activity in Balb/c mouse model of LPS-induced endotoxemia assessed as increase in IL10 producing monocyte/macrophage in splenocyte at 1 mg/kg, ip pretreated for 1 hr followed by LPS-challenge measured after 12 hrs by flow cytometric analysis; assay type: functional, organism-based

COc1ccc(-c2oc3cc(O)cc(O)c3c(=O)c2O)cc1O [TAMARIXETIN]
inhibition (BMDC [1]): Active | inhibition (BMDC [2]): inactive | inhibition (BMDC [3]): inactive | inhibition [4]: Active | Activity (BMDC [5]): Active | inhibition (BMDC [6]): inactive | inhibition (BMDC [7]): inactive | Activity (Mus musculus [8]): Active | Activity (Mus musculus [9]): Active | Activity (Mus musculus [10]): Active | Activity (Mus musculus [11]): Active
